Assay results of several laboratories.
Each line is one published result; the experiments were not run side by side.
Target: Serine/threonine-protein kinase PAK 4 (PAK4, Homo sapiens, UniProt O96013)

Structure (SMILES) | test | setting | measurement | value
COc1cc(Nc2ncc(F)c(Nc3ccc4c(n3)NC(=O)C(C)(C)O4)n2)cc(OC)c1OC | binding, competition with immobilised ligand | 10 µM | inhibition | 97%
N#CC1(c2ccccn2)CCN(Cc2cc(C(=O)O)c(=O)n3ccccc23)CC1 | cell-free assay, competition with immobilised ligand | 1 µM | remaining binding | 100%
O=c1[nH]c2ccccc2n1C1CCN(Cc2ccc(-c3[nH]c4cc5ncnc5cc4nc3-c3ccccc3)cc2)CC1 | cell-free assay | 0.5 µM | remaining signal | 102%
Cc1nn(C)cc1-c1nc2c(N3CCN(Cc4ccc(Cl)cc4)CC3)c(Cl)cnc2[nH]1 | binding, competition with immobilised ligand | 1 µM | remaining binding | 100%
Cn1cc(-c2cc(F)cc(N3CCn4c(cc5c4CCCC5)C3=O)c2CO)cc(Nc2ccc(N3CCN(C4COC4)CC3)cn2)c1=O | enzyme activity, inhibitor | 0.1 µM | inhibition | 1%
Cn1cncc1[C@@](O)(COc1ccc(C#N)cc1-c1ccc(OC(F)(F)F)cc1)c1ccc(C#N)cc1 | cell-free assay, competition with immobilised ligand | 1 µM | remaining binding | 100%
C#Cc1n[nH]c2c(-c3cn([C@@H](C)c4ccccc4)c(=O)[nH]c3=O)cc(F)cc12 | enzyme activity, inhibitor | 0.1 µM | inhibition | 0.6%
Nc1ncc(-c2nc(N3CCOCC3)nc(N3CCOCC3)n2)c(C(F)F)n1 | binding, competition with immobilised ligand | 10 µM | remaining binding | 58%
COc1ncccc1-c1cnn2ccc(N3CCN(C(=O)OC(C)C)CC3)nc12 | binding, competition with immobilised ligand | 1 µM | remaining binding | 62%
Cn1cc(-c2cccc(N3CCc4c(sc5c4CC(C)(C)C5)C3=O)c2CO)cc(Nc2ccncn2)c1=O | enzyme activity, inhibitor | 1 µM | inhibition | -6%
C#Cc1n[nH]c2c(-c3cn(C(C)c4ccccn4)c(=O)[nH]c3=O)cc(F)cc12 (stereo not drawn) | enzyme activity, inhibitor | 1 µM | inhibition | -6%
Cc1n[nH]c2ccc(-c3cncc(OC[C@@H](N)Cc4c[nH]c5ccccc45)c3)cc12 | enzyme activity, inhibitor | 1 µM | inhibition | 26%
